Screens: PubChem, Broad Institute
EBV LMP1 NFkB = inhibitors of Epstein-Barr LMP1-induced NF-kappaB reporter; LMP1-induced NF-kappaB luciferase reporter cells, luminescence; inhibition, % at 12.5 µM; 350,000 compounds, 0.69% hits; in the data active = inhibition above about 41%;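 note: 0% = neutral control wells and 100% = reference inhibitor control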
aSyn 5UTR inh = 5' untranslated region of α-synuclein, MLPCN primary screen; 300,000 compounds, 0.82% hits; inhibition, % (tested at 7.5 µM); alpha-synuclein 5'UTR reporter, inhibitor activity; in the data active = inhibition above about 60%;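 note: H4 neuroglioblastoma cells stably carrying SNCA 5'UTR luciferase fusion; 0% = DMSO wells and 100% = positive control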
Shn3 inh set2 = reduces Shn3 3'UTR luciferase signal in osteoblasts. Clone20 osteoblast Shn3 3'UTR firefly luciferase, 24 h. inhibition, % at 12.5 µM. 360,000 compounds, 0.52% hits;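 active = mean inhibition of at least 75% with every replicate also reaching 75%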;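 note: 0% = median of neutral control wells and 100% = pilot-screen positive control compound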
EWS-Fli inh = blocks EWS/Fli oncoprotein-driven transcription. A673 NR0B1-luciferase reporter, viability-normalised. inhibition, % at 12.6 µM. AID 651661. 350,000 compounds, 0.67% hits;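 active = mean inhibition of at least 50% after viability correction, with every replicate also passing that limit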;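 note: firefly luciferase signal divided by Alamar Blue viability fluorescence both relative to DMSO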
PAX8 reporter = lowers PAX8-driven luciferase in RMG-I cells. 360,000 compounds, 1.2% hits. AID 652154. RMG-I TPO-luciferase reporter, SteadyGlo, 24 h. inhibition, % at 12.6 µM;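 active = mean replicate inhibition at least 60% with every replicate also reaching 60%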;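 note: luciferase light reporting Pax8 driven TPO promoter activity; plate controls were median of neutral control wells for no effect and mitoxantrone controls for full effect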
FN deposit inh = fibronectin deposition inhibition | AH1F fibroblasts, Alexa488-fibronectin deposition fluorescence, overnight | inhibition, % at 12.6 µM | 350,000 compounds, 0.086% hits | AID 743247;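 active = mean inhibition across replicates of 30% or more, regardless of how many single replicates reach that level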;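 note: positive control wells lacked labelled fibronectin entirely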
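test system = AH1F fibroblasts assembling fluorescent fibronectin matrix | quantity = 10000 AH1F cells per well | buffer or medium = DMEM plus 2% serum, read in PBS | doses = single dose, pinned | incubation = 1 h cell attachment, overnight exposure to compound and label | detection = fluorescence at 485 nm excitation, 525 nm emission | read-out basis = inhibition from reduced deposited-fibronectin fluorescence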
The depositor's hits bear a star; u = inconclusive; x = no result given. Compounds with a hit are over-represented: about 2.1% of the library has one in this group of screens.

SMILES | EBV LMP1 NFkB | aSyn 5UTR inh | Shn3 inh set2 | EWS-Fli inh | PAX8 reporter | FN deposit inh
O=C(Cc1ccncc1)NCC[C@@H]1CC[C@@H](NC(=O)C2CCC2)[C@H](CO)O1 | x | x | x | 2 | -14 | x
Oc1ccccc1-c1nc(NCc2ccco2)c2ccccc2n1 | -4 | -4 | -9 | x | x | x
COC(=O)Cn1ncc2c(C)n(Cc3ccccc3)c(C)c2c1=O | 68* | -123 | -43 | 1 | -44 | -5
COC(=O)CCCNC(=O)CCc1nnc(-c2ccc(-c3ccccc3)cc2)o1 | 8 | 77* | 22 | 28 | -48 | -6
O=C(N[C@H]1CC[C@@H](CCn2cc(C3(O)CCCC3)nn2)O[C@@H]1CO)C1CCCCC1 | x | x | x | -1 | -6 | x
Cn1c(CN2CCCC2)nc2cc(NS(=O)(=O)c3ccc(Cl)cc3)ccc21 | 3 | 1 | 18 | x | x | x
CN(C[C@H]1N[C@@H](CO)[C@@H]1c1ccc(C2=CCCC2)cc1)C(=O)c1ccncc1 | x | x | x | 42 | 81* | 21
CCO[C@@H]1OC(C(=O)NCc2nc3ccccc3[nH]2)=C[C@H](C2CC2)[C@H]1CCCO | 3 | -119 | 16 | 44 | 10 | 14
CSCC[C@@H](C(=O)Nc1ccc2c(c1)OCCO2)N1Cc2ccccc2C1=O | -7 | -85 | -27 | -17 | -55 | -3
CO[C@@H]1CN(C)C(=O)c2ccc(NC(=O)c3ccccn3)cc2OC[C@@H](C)N(C(=O)Nc2ccccc2Cl)C[C@H]1C | x | x | x | 4 | x | x
C[C@@H]1CN([C@@H](C)CO)C(=O)Cc2cc(NC(=O)CCCCCC(=O)Nc3ccccc3N)ccc2O[C@@H]1CN(C)Cc1ccc(C(F)(F)F)cc1 | x | x | x | 34 | 90* | -4
C[C@H]1CN([C@@H](C)CO)S(=O)(=O)c2ccc(C3=CCCCC3)cc2O[C@H]1CN(C)Cc1ccccn1 | x | x | x | 16 | 0 | -22
O=C(Cc1ccccn1)N[C@H]1CC[C@H](CCn2cc(-c3ccc(F)cc3)nn2)O[C@@H]1CO | x | x | x | -2 | x | 5
Cc1noc(C)c1S(=O)(=O)Nc1ccc2c(c1)C(=O)N([C@@H](C)CO)C[C@@H](C)[C@@H](CN(C)Cc1ccc(C(F)(F)F)cc1)OCCCC[C@H](C)O2 | x | x | x | x | 68* | x
CCN(CC)c1ccc2cc(NC(=O)CCC(=O)O)c(=O)oc2c1 | 38 | 120* | 61 | x | x | 21
O=C(NCCCN1CCOCC1)c1ccc(Br)cc1 | -8 | -9 | -26 | x | x | x
CO[C@H]1CN(C)C(=O)c2cc(NC(C)=O)ccc2OC[C@@H](C)N(CC2CC2)C[C@@H]1C | x | x | x | -3 | -8 | 7
C=C(CN(C)C)C(=O)c1cc(C)ccc1C | -6 | x | 95* | 33 | 52 | -5
COc1ccc(NS(=O)(=O)c2ccc(OC)c(N(C)S(=O)(=O)c3ccc(Cl)cc3)c2)cc1 | 31 | -25 | 87* | 26 | x | x
CN1C(=O)c2cc(NC(=O)C3CCC3)ccc2OC[C@H]2O[C@H](CC(=O)NCCc3ccncc3)CC[C@@H]21 | x | x | x | -7 | -10 | -1
C[C@H](CO)N1C[C@H](C)[C@H](CN(C)Cc2ccc(C(F)(F)F)cc2)OCCCC[C@H](C)Oc2ccc(NC(=O)Nc3ccc4c(c3)OCO4)cc2C1=O | x | x | x | 13 | 96* | x
CN1CCN(C(=O)c2cc3c(c(-c4cccc(C#CCC5CCCC5)c4)n2)[C@H](CCO)N(S(=O)C(C)(C)C)C3)CC1 (stereo partly specified) | x | x | x | -15 | -55 | -6
CN1c2ccc(-c3ccc(F)cc3)cc2[C@H]2[C@H](CCN2S(=O)(=O)c2ccc(F)cc2)[C@@H]1CO | x | x | x | 55* | 41 | -51
C[C@H](CO)N1C[C@H](C)[C@H](CN(C)CC2CC2)Oc2cc(C#Cc3ccncc3)ccc2S1(=O)=O | x | x | x | 2 | x | x
O=C(O)[C@H]1[C@H](CO)[C@H]2Cn3c(ccc(-c4ccccc4)c3=O)[C@H]2N1CCc1ccccc1 | x | x | x | -2 | x | x
SMILES | EBV LMP1 NFkB | aSyn 5UTR inh | Shn3 inh set2 | EWS-Fli inh | PAX8 reporter | FN deposit inh
N#C[C@@H]1[C@@H](c2ccc(-c3ccccc3)cc2)[C@@H](CO)N1C(=O)Cc1ccncc1 | x | x | x | -11 | 68* | 11
C[C@@H]1CCCCO[C@H](CN(C)C(=O)Nc2ccc(C(F)(F)F)cc2)[C@@H](C)CN([C@@H](C)CO)C(=O)c2cc(NC(=O)Nc3ccccc3)ccc2O1 | x | x | x | -11 | 93* | -9
COc1cccc(C(=O)Nc2ccc3[nH]c(=O)[nH]c3c2)c1OC | 3 | 68* | -23 | 10 | -6 | 2
Nc1ccccc1C#CC(=O)c1ccccc1 | -27 | -90 | 99* | 67* | 10 | -47
COc1ccc(C(=O)NC(=S)NNC(=O)c2cnccn2)cc1OC | 2 | 90* | 76 | x | 4 | -2
O=[N+]([O-])c1ccc(/C=C/c2ccc3cccc(O)c3n2)cc1 | 7 | -11 | 7 | -70 | -41 | 11
Cc1cc(SCC(=O)N/N=C/c2ccc(O)c(O)c2O)c(C)cc1Br | 7 | 68* | 73 | x | u | x
N#C/C(=C/c1ccc(N2CCOCC2)o1)c1ccc(Br)cc1 | -51 | -284 | 55 | x | x | x
CCCCCCCCn1c2c(c(=N)c3ccccc31)CCC2 | 8 | 59 | 91* | 42 | 80* | -7
Cn1nnnc1N=N/C(=N/Nc1ccccc1)c1ccccc1 | 60* | 104* | 46 | -11 | 48 | 10
NC(=O)c1cccc(-c2ccnc3c2CC(C(=O)NCc2ccco2)O3)c1 (stereo unspecified) | x | x | -4 | 43 | 19 | 6
O=C(CN1CCOCC1)NCC[C@H]1CC[C@@H](NC(=O)c2ccc3c(c2)OCO3)[C@@H](CO)O1 | x | x | x | 0 | -12 | -9
C[C@@H]1CN([C@@H](C)CO)C(=O)c2cc(NC(=O)C3CC3)ccc2O[C@@H]1CN(C)Cc1ccc2c(c1)OCO2 | x | x | x | -3 | -10 | x
C[C@@H]1CN([C@H](C)CO)C(=O)c2cc(NC(=O)Nc3ccc(C(F)(F)F)cc3)ccc2O[C@@H](C)CCCCO[C@H]1CN(C)S(=O)(=O)c1ccccc1 | x | x | x | 12 | 96* | -1
